PMI act hi M6P: increases human PMI activity with near-saturating mannose 6-phosphate; P34949; coupled PMI enzyme assay, resazurin fluorescence, 20 min; active compounds read high; 1 = untreated enzyme, 0 = substrate-free blank; activation factor at 20 µM; 190,000 tested, 0.34% active; AID 1216;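 active means activation factor of 2 or more at 20 µM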
Target sequence (P34949 whole entry, looked up): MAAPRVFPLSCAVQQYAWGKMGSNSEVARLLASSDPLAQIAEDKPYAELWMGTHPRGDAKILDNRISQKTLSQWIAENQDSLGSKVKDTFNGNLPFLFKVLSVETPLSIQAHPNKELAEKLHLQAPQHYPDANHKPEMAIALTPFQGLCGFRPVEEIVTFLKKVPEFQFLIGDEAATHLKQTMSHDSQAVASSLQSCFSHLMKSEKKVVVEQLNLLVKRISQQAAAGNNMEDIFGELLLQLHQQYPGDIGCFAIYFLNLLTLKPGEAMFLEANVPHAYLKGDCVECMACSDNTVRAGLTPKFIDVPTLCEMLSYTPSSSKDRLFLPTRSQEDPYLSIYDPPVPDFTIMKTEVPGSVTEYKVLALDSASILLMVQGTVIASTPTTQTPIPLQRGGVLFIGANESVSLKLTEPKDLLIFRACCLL
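Test system: Human PMI in coupled enzyme assay | Input: 15 ng/mL PMI | Medium: HEPES-buffered pH 7.4 with magnesium and detergent | Compound: One concentration, 20 µM, in 1% DMSO | Incubation: Enzyme reaction with compound 20 min at room temperature | Detection: Diaphorase-driven resazurin-to-resorufin fluorescence, excitation 544, emission 590 nm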
G6PDH counter: L. mesenteroides G6PDH inhibition counter-screen. Purified L. mesenteroides G6PDH, diaphorase/resazurin coupled fluorescence, 45 min. 200,000 tested, 0.12% active. AID 1020. inhibition, % at 5 µM; in the data active means inhibition above about 50%
Diaphorase act: counter-screen for diaphorase-based assays: diaphorase activators and chemical reducers; Diaphorase/resazurin coupled assay, resorufin fluorescence, 16 min; active compounds read high; 1 = vehicle wells, 0 = NADH-free wells; activation factor at 20 µM; 190,000 tested, 0.005% active;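 active means diaphorase activity raised at least twofold by the compound at 20 µM; inactive means activation factor below 2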
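Assay system: Purified diaphorase enzyme from Clostridium kluyveri | Amount: Enzyme 0.07 U/mL final | Dosing: Compound 20 µM once, DMSO 1% | Timing: 16 min reaction at room temperature | Detection: Fluorescence, excitation 544 nm and emission 590 nm | Evaluation: Higher resorufin formation from activation or reduction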
PMI act: increases human mannose-6-phosphate isomerase activity. P34949. purified human PMI, coupled resazurin fluorescence, 20 min; active compounds read high; 1 = vehicle control, 0 substrate-free wells. activation factor at 20 µM. 190,000 tested, 0.005% active. AID 1214;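 active means activation factor of 2 or more at 20 µM, relative to plate controls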
Diaphorase inh: counter-screen for diaphorase-based assays: diaphorase inhibitors and chemical oxidizers; diaphorase resazurin-to-resorufin fluorescence, NADH, 16 min; bacterial (C. kluyveri) enzyme, not human; inhibition, % at 20 µM; 190,000 tested, 0.69% active; AID 1217;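 active means primary screen inhibition at 20 µM above a set limit, cut at about 50% in these data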;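 further: plate controls were DMSO with full reaction for no effect and wells lacking NADH for full effect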
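Test system: bacterial diaphorase enzyme (C. kluyveri); Quantity: 0.14 U/mL diaphorase, enzyme working solution; Times: reaction incubation of 16 min at room temperature; Measured by: fluorescence of resorufin formed from resazurin, Ex 544/Em 590 nm; Benchmarks: positive control minus NADH, DMSO neutral control.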
Tb hexokinase: blocks Trypanosoma brucei hexokinase 1 activity; recombinant TbHK1, G6PDH-coupled NADH A340; inhibition, % at 10 µM; 220,000 tested, 0.11% active;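 active means inhibition of 50% or more in the single-dose primary screen; inactive means inhibition below 50%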
* = called active by the depositor; . = no result shown. A selection: hits, their analogues and other compounds. The true share with any hit is near 1.1%.

SMILES	PMI act hi M6P	G6PDH counter	Diaphorase act	PMI act	Diaphorase inh	Tb hexokinase
COc1cc(C(=S)N2CCOCC2)ccc1OC(=O)/C=C/c1ccco1	1	3.0	1	1	2.6	-9.8
COCCCn1c(=NC(=O)c2ccncc2)c(C#N)cc2c(=O)n3cccc(C)c3nc21	1.3	-8.7	0.9	1	11.5	-1.9
CCOc1cc(CNc2ccc(N3CCCC3)cc2)cc(Cl)c1OC	0.3	10.4	0.3	0.2	67.9*	10.0
O=C(/C(C=Nc1cc2c(oc1=O)CCCC2=O)=C(\O)c1ccccc1)c1ccccc1	1.3	7.4	1	1.3	0.8	-8.4
Cc1nn(C)cc1C1Nc2ccccc2C(=O)N1O (configuration not stated)	2.2*	13.9	1	1.8	1.4	-5.2
O=[N+]([O-])c1c(NCCCO)cc(Sc2ccc(Cl)cc2)c2nonc12	0.4	11.3	0.5	0.5	54.1*	-29.4
OCCCNC(=S)Nc1ccc2nc(-c3ccccn3)c(-c3ccccn3)nc2c1	0.9	51.7*	0.3	0.4	68.3*	-20.3
Cc1ccc(CN(Cc2cc3cc4c(cc3[nH]c2=O)OCCO4)Cc2nnnn2Cc2ccco2)cc1	0.8	18.6	0.4	0.6	57.8*	-18.0
N#CCc1cnc2ccccc2n1	.	.	.	.	.	-5.0
CC1=C(CC(=O)c2ccccc2)C(=O)c2ccccc2C1=O	1.1	56.1*	0.8	1.2	19.0	1.8
CC1(NC(=S)Nc2ccccc2)CCS(=O)(=O)C1 (configuration not stated)	.	.	.	.	.	-5.7
COc1ccccc1NC(=S)NCc1cccnc1	1.1	0.2	1	1	-2.7	25.4
c1ccc(C2=Nn3c(nnc3-c3ccco3)SC2)cc1	0.2	-0.8	0.3	0.2	73.1*	-2.8
CCOC(=O)N1CCN(c2cc(NCCC(=O)O)c3c4c(onc24)-c2ccccc2C3=O)CC1	1	-6.5	0.4	0.8	56.7*	5.1
Fc1ccc(N/N=C/c2ccc(N3CCOCC3)cc2)c(F)c1	2.2*	-9.5	0.9	1.7	10.1	-11.6
CCCc1c(C)nc2ccccc2c1SCCC#N	2.3*	11.2	1	1.6	0.2	0.3
CCCCC1=NN(C(=O)c2cccnc2)C(O)(C(F)(F)F)C1 (configuration not stated)	.	.	.	.	.	-10.9
O=C(c1cccc([N+](=O)[O-])c1)N1CCN(c2n[nH]c(=O)[nH]c2=O)CC1	.	.	.	.	.	-13.1
C=CCc1c(C)nc(N2CCSCC2)[nH]c1=O	.	.	.	.	.	-7.0
COc1cccc(CCc2nnc(CCC(=O)NC(C)c3c(C)nn(C)c3C)o2)c1 (configuration not stated)	1	5.0	0.9	1	9.2	-0.8
Cc1cc(C)c2c(N)c(C(=O)N3CCN(c4ncccn4)CC3)sc2n1	2*	-27.1	0.8	1.5	18.6	-5.7
C/C(=N/Nc1ccc(C(=O)O)cc1)c1ccc(O)c(O)c1O	1.2	24.8	0.4	0.7	61.1*	2.7
FC(F)Oc1cccc(NC(=S)N2CCN(c3ccccn3)CC2)c1	0.4	0.5	0.3	0.3	69.6*	0.6
Cc1ccc(C)c(N(CC(=O)N/N=C/c2ccc(-c3ccc([N+](=O)[O-])cc3)o2)S(=O)(=O)c2ccccc2)c1	1	2.5	0.9	0.9	14.8	-11.5
Oc1ccc(N=Cc2ccc(O)c(O)c2)cc1	0.5	57.5*	0.4	0.6	61.4*	-17.8
SMILES	PMI act hi M6P	G6PDH counter	Diaphorase act	PMI act	Diaphorase inh	Tb hexokinase
O=[N+]([O-])c1ccccc1N/N=C/c1cccc(O)c1O	.	.	.	.	.	-9.3
CCOc1ccccc1N1CC(C(=O)Nc2cccc(S(=O)(=O)N3CCCCC3)c2)CC1=O (configuration not stated)	1	4.1	0.8	1.1	24.1	-0.2
C#CCOCCOCCOCCNc1nc(N2CCOCC2)nc(N2CCN(C(=O)[C@H](Cc3ccc(O)cc3)n3cc([C@@H](N)C(C)CC)nn3)CC2)n1 (some centres not stated)	1.1	8.9	0.2	1.2	78.7*	9.5
CC(=O)c1ccc(N2C(=O)C3C(C2=O)C(C(=O)c2ccc(Cl)cc2)N2CCCC32)cc1 (configuration not stated)	2*	3.8	0.9	1.6	13.0	0.5
Oc1ccc(CN2CCN(Cc3ccccc3)CC2)c2cccnc12	.	.	.	.	.	-0.8
O=c1cccccc1NN=C1CCCCC1	.	.	.	.	.	-24.6
COc1cc(C(=O)NCCOc2ccc(F)cc2)c(Br)c(OC)c1OC	0.9	5.7	1.1	0.9	-6.7	6.8
Cc1ccc(OCc2nnc(N)s2)cc1C	.	.	.	.	.	1.2
O=c1oc2ccccc2c(Nc2ccccc2O)c1[N+](=O)[O-]	0.8	18.8	0.4	0.8	58.5*	-17.4
C=C(C)C1CC=C(C)/C(=N\NC(=O)CCC(=O)Nc2ccc(C)c(C)c2)C1 (configuration not stated)	.	.	.	.	.	-3.0
CCOc1cc(/C=C2\C(=O)NN(c3ccccc3)C2=O)cc([N+](=O)[O-])c1O	1.2	6.1	0.5	1.3	53.3*	-1.9
COc1ccc(-c2noc(=O)n2CC(=O)N2CCC(Cc3ccccc3)CC2)cc1	0.9	-1.0	0.7	0.9	29.9	-0.7
COC(=O)Nc1cccn(Cc2c(Cl)cccc2Cl)c1=O	0.4	12.0	0.5	0.5	51.1*	0.5
O=C(O)c1cccc(-c2ccc(/C=c3/sc4nc5ccccc5n4c3=O)o2)c1	.	.	.	.	.	15.4
CCOC(=O)N1CCC(=NNc2ccnc3cc(Cl)ccc23)CC1	1.5	1.6	1	1.6	0.3	-10.5
CSc1ccc(NC(=O)Nc2ccc(C(=O)NCC(=O)O)cc2)cc1	.	.	.	.	.	-0.8
Oc1ccc(C=Nc2ccc3ncccc3c2)c(O)c1	0.3	56.1*	0.3	0.3	68.0*	-51.0
Oc1cc(-n2cccn2)c(O)cc1-n1cccn1	.	.	.	.	.	15.6
CCOc1ccc(-c2csc(/C(C#N)=C\c3ccc(O)c([N+](=O)[O-])c3)n2)cc1	0.8	11.6	0.1	0.7	86.8*	15.9
Cc1cc2cc(CCNC(=O)c3ccc(C)c([N+](=O)[O-])c3)c(=O)[nH]c2cc1C	0.9	18.9	0.3	0.7	71.7*	0.9
CCOC(=O)NC1(Nc2cccc(Cl)c2)Oc2ccccc2O1	0.6	11.1	0.4	0.5	55.1*	0.4
Cc1onc(-c2c(F)cccc2Cl)c1C(=O)Nc1cccc(S(=O)(=O)NCc2ccco2)c1	1	7.1	0.8	1	19.6	2.9
COCCN=c1scc(-c2ccco2)n1/N=C/c1ccc(O)c(O)c1O	0.5	16.2	0.2	0.3	79.7*	3.4
O=C(Oc1c(CN2CCOCC2)cc(Cl)c2cccnc12)c1ccccc1	0.4	5.2	0.7	0.8	29.9	-0.5
Cc1occc1-c1nnc(SCC(=O)Nc2ccccc2)n1C	1	5.8	0.2	1	77.9*	-9.4

Screening data from PubChem BioAssay.
